Experimental data as given in ChEMBL document CHEMBL3244138, “New antiarrhythmic agents. 3. Primary beta-amino anilides” (J Med Chem, 1979).
Active and inactive are the calls of the source. The rule behind the calls is not given here.

Assays:
Mus musculus [1] = assay: Ratio of lidocaine ED50 to compound ED50 for antiarrhythmic activity sc dosed mouse assessed as protection against chloroform-induced fibrillation; format: functional, Heart
Mus musculus [2] = assay: Toxicity in mouse assessed as ataxia at 100 mg/kg, sc measured up to 20 mins; format: organism-based; design: dose 100 mg/kg, route subcutaneous; details: in vivo
Procedure, shortened: (§1)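 Preliminary screen: drug dissolved in 0.9% saline and given subcutaneously at 100 mg/kg to groups of 10 mice. Animals were watched for 20 min for ataxia, convulsions, loss of righting reflex or death. Each sign was recorded as the number of animals affected out of 10 tested.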

Mus musculus [3] = assay: Antiarrhythmic activity in sc dosed mouse assessed as protection against chloroform-induced fibrillation; format: functional; details: Heart
Procedure, shortened: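 Mice (10 per dose) got at least three sc doses in 0.9% saline, chosen for low to high protection. After 20 min, chloroform vapour was given until respiration stopped, then fibrillation versus coordinated ventricular contraction was scored visually.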

Mus musculus [4] = assay: Toxicity in mouse assessed as mortality at 100 mg/kg, sc measured up to 20 mins; format: organism-based; design: dose 100 mg/kg, route subcutaneous; details: in vivo; procedure, shortened: as §1
Mus musculus [5] = assay: Toxicity in mouse assessed as loss of righting reflex at 100 mg/kg, sc measured up to 20 mins; format: organism-based; design: dose 100 mg/kg, route subcutaneous; details: in vivo; procedure, shortened: as §1
Mus musculus [6] = assay: Toxicity in mouse assessed as convulsion at 100 mg/kg, sc measured up to 20 mins; format: organism-based; design: dose 100 mg/kg, route subcutaneous; details: in vivo; procedure, shortened: as §1
Canis familiaris [7] = assay: Antiarrhythmic activity in iv dosed left anterior descending coronary artery ligated myocardial infarction model of dog assessed as dose required for reduction of ectopic beats to <= 5%; format: functional, Canis lupus familiaris, Heart
Procedure, shortened: (§2)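 Dogs with myocardial infarction from two-step ligation of the left anterior descending coronary artery were studied the day after ligation and given a drug infusion. Control percent ventricular ectopic beats, ventricular rate (beats/min) and mean arterial pressure (mmHg) were taken before infusion. Clearing values and dose were taken at the time of lowest ectopic-beat incidence; results are means and SD of 3–14 experiments.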

Canis familiaris [8] = assay: Antiarrhythmic activity in left anterior descending coronary artery ligated myocardial infarction model of dog assessed as clearing value of ventricular rate at 0.5 mg/kg/min, iv; format: functional, Canis lupus familiaris, Heart; procedure, shortened: as §2
Canis familiaris [9] = assay: Toxicity in iv dosed left anterior descending coronary artery ligated myocardial infarction model of dog assessed as dose required to cause toxic effect; format: organism-based, Canis lupus familiaris; details: in vivo
Canis familiaris [10] = assay: Antiarrhythmic activity in left anterior descending coronary artery ligated myocardial infarction model of dog assessed as mean arterial blood pressure at 0.5 mg/kg/min, iv; format: functional, Canis lupus familiaris; procedure, shortened: as §2
Canis familiaris [11] = assay: Antiarrhythmic activity in left anterior descending coronary artery ligated myocardial infarction model of dog assessed as clearing value of ventricular ectopic beats at 0.5 mg/kg/min, iv; format: functional, Canis lupus familiaris, Heart; procedure, shortened: as §2
Mus musculus [12] = assay: Antiarrhythmic activity in mouse assessed as protection against chloroform-induced fibrillation at 100 mg/kg, sc; format: functional, organism-based; design: dose 100 mg/kg; details: Heart
Procedure, shortened: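 Preliminary screen: single 100 mg/kg sc dose in 0.9% saline to 10 mice. After 20 min, each mouse was held in chloroform-saturated air until respiration ceased, and the thorax was opened at once. A mouse counted as protected if ventricular contractions were coordinated rather than fibrillating. Read-out is the number protected of 10.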

Canis familiaris [13] = assay: Toxicity in iv dosed left anterior descending coronary artery ligated myocardial infarction model of dog at 0.25 mmol/kg, iv; format: organism-based, Canis lupus familiaris; details: in vivo
Canis familiaris [14] = assay: Toxicity in iv dosed left anterior descending coronary artery ligated myocardial infarction model of dog at 0.20 mmol/kg, iv; format: organism-based, Canis lupus familiaris; details: in vivo
Canis familiaris [15] = assay: Cardiovascular toxicity in iv dosed left anterior descending coronary artery ligated myocardial infarction model of dog; format: organism-based, Canis lupus familiaris; details: in vivo
Canis familiaris [16] = assay: Toxicity in iv dosed left anterior descending coronary artery ligated myocardial infarction model of dog assessed as dose required to cause convulsion; format: organism-based, Canis lupus familiaris; details: in vivo
Canis familiaris [17] = assay: Toxicity in iv dosed left anterior descending coronary artery ligated myocardial infarction model of dog assessed as dose required to cause death; format: organism-based, Canis lupus familiaris; details: in vivo
Procedure, shortened: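 Baseline ectopic beats, ventricular rate and mean arterial pressure were recorded before drug infusion. Infusion was stopped at a toxic level, and the cumulative dose in mmol/kg causing death was recorded.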

Mus musculus [18] = assay: Toxicity in mouse assessed as loss of righting reflex at 200 mg/kg, sc measured up to 20 mins; format: organism-based; design: dose 200 mg/kg, route subcutaneous; details: in vivo
Procedure, shortened: (§3)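 Mice (10 per dose) received drug sc in 0.9% saline and were watched for 20 min for ataxia, convulsions, loss of righting reflex and death, before chloroform exposure. Read-out is the number affected of 10 tested.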

Mus musculus [19] = assay: Toxicity in mouse assessed as ataxia at 200 mg/kg, sc measured up to 20 mins; format: organism-based; design: dose 200 mg/kg, route subcutaneous; details: in vivo; procedure, shortened: as §3
Canis familiaris [20] = assay: Toxicity in left anterior descending coronary artery ligated myocardial infarction model of dog at […], iv; format: organism-based, Canis lupus familiaris; details: in vivo
[21] = Oral bioavailability in dog; format: ADME, organism-based, Canis lupus familiaris; details: in vivo

| SMILES | Ratio ED50 (Mus musculus [1]) | Activity (Mus musculus [2]) | ED50 (Mus musculus [3]) | Activity (Mus musculus [4]) | Activity (Mus musculus [5]) | Activity (Mus musculus [6]) | Activity (Canis familiaris [7]) | Activity (Canis familiaris [8]) | Activity (Canis familiaris [10]) | Activity (Canis familiaris [11]) | further results |
| --- | --- | --- | --- | --- | --- | --- | --- | --- | --- | --- | --- |
| CCC(N)CC(=O)Nc1c(C)cccc1C.Cl (centres undefined) | 0.7 | Non-toxic | 380 µmol/kg | Non-toxic | Non-toxic | Non-toxic |  |  |  |  |  |
| CCc1cccc(C)c1NC(=O)CC(C)N.Cl (centres undefined) | 0.5 | Non-toxic | 540 µmol/kg | Non-toxic | Non-toxic | Non-toxic |  |  |  |  |  |
| Cc1cccc(C)c1N(C)C(=O)CC(C)N.O.O=C(O)C(O)C(O)C(=O)O (centres undefined) |  | Toxic |  | Non-toxic | Non-toxic |  |  |  |  |  |  |
| CCN(CC)CC(=O)Nc1c(C)cccc1C [LIDOCAINE] | 1 | Toxic | 260 µmol/kg | Non-toxic | Toxic | Toxic | 0.21 mmol/kg | 133 bpm | 101 mmHg | 4% | Activity (Canis familiaris [9]): 0.27 mmol/kg; Activity (Mus musculus [12]): Active |
| CCN(CC)CCC(=O)Nc1c(C)cccc1C | 0.9 | Toxic | 280 µmol/kg | Non-toxic | Non-toxic |  | 0.01 mmol/kg | 132 bpm | 115 mmHg | 15% | Activity (Canis familiaris [13]): Toxic; Activity (Canis familiaris [14]): Toxic; Activity (Canis familiaris [15]): Toxic; Activity (Canis familiaris [16]): 0.04 mmol/kg |
| Cc1cccc(C)c1NC(=O)CC(C)(C)N.Cl | 1 | Non-toxic | 250 µmol/kg | Non-toxic | Non-toxic | Non-toxic | 0.04 mmol/kg | 138 bpm | 95 mmHg | 39% | Activity (Canis familiaris [17]): 0.17 mmol/kg |
| Cc1cccc(C)c1NC(=O)C(C)N (centres undefined) [TOCAINIDE] | 0.2 |  | 1300 µmol/kg | Non-toxic | Non-toxic | Non-toxic | 0.32 mmol/kg | 148 bpm | 108 mmHg | 2% | Activity (Canis familiaris [9]): 0.3 mmol/kg |
| Cc1cccc(C)c1N(C)C(=O)CCN.Cl.O |  | Non-toxic |  | Non-toxic | Non-toxic | Non-toxic |  |  |  |  | Activity (Mus musculus [18]): Non-toxic; Activity (Mus musculus [19]): Toxic; Activity (Mus musculus [12]): inactive |
| CCc1cccc(C)c1NC(=O)CCN.Cl | 0.1 | Non-toxic | 1990 µmol/kg | Non-toxic | Non-toxic | Non-toxic |  |  |  |  |  |
| Cc1cccc(C)c1NC(=O)CCN.Cl | 0.5 | Non-toxic | 560 µmol/kg | Non-toxic | Non-toxic | Non-toxic | 0.23 mmol/kg | 120 bpm | 85 mmHg | 5% | Activity (Canis familiaris [20]): Non-toxic |
| CCN(C(=O)CC(C)N)c1c(C)cccc1C.O.O=C(O)C(O)C(O)C(=O)O (centres undefined) |  | Toxic |  |  |  | Toxic |  |  |  |  |  |
| Cc1cccc(C)c1NC(=O)CC(C)N.Cl (centres undefined) | 0.6 | Non-toxic | 460 µmol/kg | Non-toxic | Non-toxic | Non-toxic | 0.1 mmol/kg | 148 bpm | 97 mmHg | 0% | Activity (Canis familiaris [9]): 0.33 mmol/kg; bioavailability [21]: > 90% |
